Results: ChEMBL document CHEMBL2062453, “Lead optimization through VLAK protocol: new annelated pyrrolo-pyrimidine derivatives as antitumor agents” (2012)

How the values were obtained:
Assay type in all cases: functional
SN12C = assay: Cytotoxicity against human SN12C cells assessed as cell growth at 10 uM after 48 hrs by SRB assay relative to control; settings: read-out: Activity
OVCAR-5 = assay: Cytotoxicity against human OVCAR5 cells assessed as cell growth at 10 uM after 48 hrs by SRB assay relative to control; settings: OVCAR-5, 48 h, read-out: Activity
NCI-H23 = assay: Cytotoxicity against human NCI-H23 cells assessed as cell growth at 10 uM after 48 hrs by SRB assay relative to control; settings: NCI-H23, 48 h, read-out: Activity
MDA-MB-468 = assay: Cytotoxicity against human MDA-MB-468 cells assessed as cell growth at 10 uM after 48 hrs by SRB assay relative to control; settings: MDA-MB-468, 48 h, read-out: Activity
T47D = assay: Cytotoxicity against human T47D cells assessed as cell growth at 10 uM after 48 hrs by SRB assay relative to control; settings: read-out: Activity
Procedure, shortened: (§1)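 NCI single-dose primary screen across about 60 human tumour lines. Each line was inoculated and preincubated on microtiter plates, then exposed to one concentration of agent for 48 h. Growth is reported as percent growth (G%) of treated cells versus untreated control cells.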

TK-10 = assay: Cytotoxicity against human TK10 cells assessed as cell growth at 10 uM after 48 hrs by SRB assay relative to control; settings: TK-10, 48 h, read-out: Activity; procedure, shortened: as §1
NCI-H226 = assay: Cytotoxicity against human NCI-H226 cells assessed as cell growth at 10 uM after 48 hrs by SRB assay relative to control; settings: NCI-H226, 48 h, read-out: Activity
HOP-62 = assay: Cytotoxicity against human HOP62 cells assessed as cell growth at 10 uM after 48 hrs by SRB assay relative to control; settings: HOP-62, 48 h, read-out: Activity
Procedure, shortened: (§2)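 NCI primary screen of about 60 human tumour lines. Cells inoculated and preincubated, then a single test concentration added and cultures incubated 48 h. Result given as percent growth (G%) of treated versus untreated control cells.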

Hs-578T = assay: Cytotoxicity against human Hs578T cells assessed as cell growth at 10 uM after 48 hrs by SRB assay relative to control; settings: read-out: Activity; procedure, shortened: as §2
IGROV-1 = assay: Cytotoxicity against human IGROV1 cells assessed as cell growth at 10 uM after 48 hrs by SRB assay relative to control; settings: IGROV-1, 48 h, read-out: Activity; procedure, shortened: as §2
U-251 = assay: Cytotoxicity against human U251 cells assessed as cell growth at 10 uM after 48 hrs by SRB assay relative to control; settings: U-251, 48 h, read-out: Activity; procedure, shortened: as §1
HCT-15 = assay: Cytotoxicity against human HCT15 cells assessed as cell growth at 10 uM after 48 hrs by SRB assay relative to control; settings: HCT-15, 48 h, read-out: Activity; procedure, shortened: as §2
LOX IMVI = assay: Cytotoxicity against human LOXIMVI cells assessed as cell growth at 10 uM after 48 hrs by SRB assay relative to control; settings: read-out: Activity; procedure, shortened: as §2
SNB-19 = assay: Cytotoxicity against human SNB19 cells assessed as cell growth at 10 uM after 48 hrs by SRB assay relative to control; settings: SNB-19, 48 h, read-out: Activity
UACC-62 = assay: Cytotoxicity against human UACC62 cells assessed as cell growth at 10 uM after 48 hrs by SRB assay relative to control; settings: UACC-62, 48 h, read-out: Activity; procedure, shortened: as §1
SK-MEL-28 = assay: Cytotoxicity against human SK-MEL-28 cells assessed as cell growth at 10 uM after 48 hrs by SRB assay relative to control; settings: SK-MEL-28, 48 h, read-out: Activity
SK-OV-3 = assay: Cytotoxicity against human SKOV3 cells assessed as cell growth at 10 uM after 48 hrs by SRB assay relative to control; settings: SK-OV-3, 48 h, read-out: Activity
OVCAR-4 = assay: Cytotoxicity against human OVCAR4 cells assessed as cell growth at 10 uM after 48 hrs by SRB assay relative to control; settings: OVCAR-4, 48 h, read-out: Activity
COLO 205 = assay: Cytotoxicity against human COLO205 cells assessed as cell growth at 10 uM after 48 hrs by SRB assay relative to control; settings: COLO 205, 48 h, read-out: Activity; procedure, shortened: as §2
MCF7 = assay: Cytotoxicity against human MCF7 cells assessed as cell growth at 10 uM after 48 hrs by SRB assay relative to control; settings: MCF7, 48 h, read-out: Activity; procedure, shortened: as §2
ACHN = assay: Cytotoxicity against human ACHN cells assessed as cell growth at 10 uM after 48 hrs by SRB assay relative to control; settings: read-out: Activity; procedure, shortened: as §2
NCI-H460 = assay: Cytotoxicity against human NCI-H460 cells assessed as cell growth at 10 uM after 48 hrs by SRB assay relative to control; settings: NCI-H460, 48 h, read-out: Activity
786-0 = assay: Cytotoxicity against human 786-0 cells assessed as cell growth at 10 uM after 48 hrs by SRB assay relative to control; settings: 786-0, 48 h, read-out: Activity; procedure, shortened: as §2
HT-29 = assay: Cytotoxicity against human HT-29 cells assessed as cell growth at 10 uM after 48 hrs by SRB assay relative to control; settings: HT-29, 48 h, read-out: Activity; procedure, shortened: as §2
BT-549 = assay: Cytotoxicity against human BT549 cells assessed as cell growth at 10 uM after 48 hrs by SRB assay relative to control; settings: BT-549, 48 h, read-out: Activity; procedure, shortened: as §2
MDA-MB-435 = assay: Cytotoxicity against human MDA-MB-435 cells assessed as cell growth at 10 uM after 48 hrs by SRB assay relative to control; settings: MDA-MB-435, 48 h, read-out: Activity
SK-MEL-5 = assay: Cytotoxicity against human SK-MEL-5 cells assessed as cell growth at 10 uM after 48 hrs by SRB assay relative to control; settings: SK-MEL-5, 48 h, read-out: Activity

Compound	growth at 10 µM (SN12C) [%]	growth at 10 µM (OVCAR-5) [%]	growth at 10 µM (NCI-H23) [%]	growth at 10 µM (MDA-MB-468) [%]	growth at 10 µM (T47D) [%]	growth at 10 µM (TK-10) [%]	growth at 10 µM (NCI-H226) [%]	growth at 10 µM (HOP-62) [%]	growth at 10 µM (Hs-578T) [%]	growth at 10 µM (IGROV-1) [%]	growth at 10 µM (U-251) [%]	growth at 10 µM (HCT-15) [%]	growth at 10 µM (LOX IMVI) [%]	growth at 10 µM (SNB-19) [%]	growth at 10 µM (UACC-62) [%]	growth at 10 µM (SK-MEL-28) [%]	growth at 10 µM (SK-OV-3) [%]	growth at 10 µM (OVCAR-4) [%]	growth at 10 µM (COLO 205) [%]	growth at 10 µM (MCF7) [%]	other results
CSC1=Nc2c(c(C)c(-c3ccccc3)n2CCCC(=O)O)C2=NC(=O)CN12	105	98	105	90	106	135	107	88	106	88	90	95	77	104	95	84	114	92	153	94	growth at 10 µM (ACHN): 89%; growth at 10 µM (NCI-H460): 102%; growth at 10 µM (786-0): 102%; growth at 10 µM (HT-29): 97%; growth at 10 µM (BT-549): 94%; growth at 10 µM (MDA-MB-435): 107%; growth at 10 µM (SK-MEL-5): 97%
COC(=O)C(Cc1cnc[nH]1)NC(=O)CCCn1c(C)c(C)c2c1N=C(SC)N1CC(=O)N=C21 (configuration not stated)	107	106	109	96	104	111	111	103	107	95	96	105	92	94	109	113	125	90	118	92	growth at 10 µM (ACHN): 113%; growth at 10 µM (NCI-H460): 99%; growth at 10 µM (786-0): 104%; growth at 10 µM (HT-29): 96%; growth at 10 µM (BT-549): 107%; growth at 10 µM (MDA-MB-435): 102%; growth at 10 µM (SK-MEL-5): 98%
CSC1=Nc2c(c(C)c(C)n2CCCC(=O)NCCc2cnc[nH]2)C2=NC(=O)CN12	100	116	103	89	101	139	106	109	117	94	101	109	102	102	100	113	127	93	132	94	growth at 10 µM (ACHN): 112%; growth at 10 µM (NCI-H460): 101%; growth at 10 µM (786-0): 110%; growth at 10 µM (HT-29): 95%; growth at 10 µM (BT-549): 120%; growth at 10 µM (MDA-MB-435): 116%; growth at 10 µM (SK-MEL-5): 101%
CSC1=Nc2c(c(C)c(-c3ccccc3)n2CCCN2CCN(C)CC2)C2=NC(=O)CN12	96	99	94	79	80	127	76	89	75	92	101	102	93	96	87	103	96	89	91	86	growth at 10 µM (ACHN): 90%; growth at 10 µM (NCI-H460): 101%; growth at 10 µM (786-0): 98%; growth at 10 µM (HT-29): 98%; growth at 10 µM (MDA-MB-435): 105%; growth at 10 µM (SK-MEL-5): 91%
